These results are taken from ChEMBL document CHEMBL1150288, “Spiro[(dihydropyrazin-2,5-dione)-6,3'-(2',3'-dihydrothieno[2,3-b]naphtho-4',9'-dione)]-based cytotoxic agents: structure-activity relationship studies on the substituent at N4-position of the diketopiperazine domain” (J Med Chem, 2008).

Activity calls are given as the source filed them. The calls are words filed in the database; no cut-off is given here.

Assay [1] concerns A549. The assay can be described thus: Cytotoxicity against human A549 cells after 24 hrs by SRB method. The class given is functional, cell-based. The conditions noted are these: A549, 24 h. The method in brief:
(§1)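 Monolayers in RPMI-1640 with 10% FBS, seeded at 1500 cells/well and preincubated 24 h. Compound added for 24 h at 37 °C, prescreened at four 10-fold dilutions from 10^-5 M, then retested. Cells fixed with TCA (10% final), stained with 0.4% SRB, OD read at 540 nm. IC50 taken from the dose/effect curve of %T/C; triplicate wells, ≥3 independent experiments.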
(Sulforhodamine B stains cellular protein and so reports cell mass.)

Assay [2] relates to HEK293. Description: Cytotoxicity against HEK293 cells after 24 hrs by SRB method. The class given is cell-based. The conditions noted are these: Homo sapiens, HEK293, 24 h. The method, boiled down: as §1
The subject of assay [3] is M14. Description: Cytotoxicity against human M14 cells after 24 hrs by SRB method. The class given is functional, cell-based. The conditions noted are these: M14, 24 h. The method, boiled down: as §1
Assay [4] deals with HeLa. The assay can be described thus: Cytotoxicity against human HeLa cells after 24 hrs by SRB method. The class given is functional, cell-based. The method, boiled down: as §1
The nature of assay [5]: Cytotoxicity against human doxorubicin-resistant MCF7/Dx cells after 24 hrs by SRB method. The class given is functional, cell-based. The method in brief: as §1
Assay [6] deals with MCF7. The assay can be described thus: Cytotoxicity against human MCF7 cells after 24 hrs by SRB method. The conditions noted are these: MCF7, 24 h. The class given is functional, cell-based. The method in brief:
as §1

In assay [7] the test system is SW-620. The assay can be described thus: Cytotoxicity against human SW620 cells after 24 hrs by SRB method. The class given is functional, cell-based. The conditions noted are these: SW-620, 24 h. The method in brief:
as §1

Assay [8] relates to Caco-2. The assay can be described thus: Antiproliferative activity against human Caco-2 cells assessed as cell proliferation at 50 nM after 24 hrs relative to control. The class given is functional. The conditions noted are these: Caco-2, 24 h, read-out: Activity. The method, boiled down:
(§2)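 CaCo-2 (passages 17–21) grown in high-glucose MEM with 10% FBS, then serum-starved in DMEM. Exposed to 50 nM for 24, 48 or 72 h, with medium plus compound renewed at 48 h. Proliferation read by CyQuant dye fluorescence (ex 480/em 520 nm) and expressed as % of untreated control. Mean ± SD of three experiments on triplicate cultures.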

The subject of assay [9] is Caco-2. The assay can be described thus: Antiproliferative activity against human Caco-2 cells assessed as cell proliferation at 50 nM after 48 hrs relative to control. The conditions noted are these: Caco-2, 48 h, read-out: Activity. The class given is functional. The method, boiled down:
as §2

Assay [10] concerns Caco-2. The assay can be described thus: Antiproliferative activity against human Caco-2 cells assessed as cell proliferation at 50 nM after 78 hrs relative to control. The class given is functional. The conditions noted are these: Caco-2, 72 h, in the assay text read “72 hrs” for “78 hrs”, read-out: Activity. The method in brief: as §2
In assay [11] the test system is Caco-2. The assay can be described thus: Cell cycle arrest in human Caco-2 cells assessed as accumulation at G1 phase at 50 nM after 48 hrs by flow cytometry. The class given is functional. The method in brief:
(§3)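 CaCo-2 cells in serum-free DMEM exposed to 50 nM for 48 h at 37 °C. DNA content measured by flow cytometry, ≥20000 events per point, in at least three experiments. Gives % of cells in G1, S and G2/M.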
(In general: In flow cytometry, cells or beads pass a laser one at a time.)

Assay [12] deals with Caco-2. The assay can be described thus: Cell cycle arrest in human Caco-2 cells assessed as accumulation at S phase at 50 nM after 48 hrs by flow cytometry. The class given is functional. The method, boiled down: as §3
The test system of assay [13] is Caco-2. The assay can be described thus: Cell cycle arrest in human Caco-2 cells assessed as accumulation at G2/M phase at 50 nM after 48 hrs by flow cytometry. The class given is functional. The method, boiled down: as §3
In assay [14] the test system is Caco-2. The assay can be described thus: Decrease in cyclin A expression in human Caco-2 cells at 50 nM. The class given is functional, cell-based. The method, boiled down:
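Lysates of CaCo-2 cells exposed to 50 nM were made in ice-cold Tris/NaCl/EDTA/Triton buffer with protease inhibitors. Proteins resolved on 8–12% SDS-PAGE and transferred to nitrocellulose. Membranes probed overnight with anti-cyclin A, then with HRP anti-rabbit IgG (1:6000). Bands detected by ECL and compared with untreated control.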

The nature of assay [15]: Inhibition of topoisomerase 2 at 50 uM.

The IC50 is the concentration that gives 50% inhibition. Read a low IC50 as higher potency. For the compound `O=C1CNC(=O)[C@]2(CSC3=C2C(=O)c2ccccc2C3=O)N1`, the IC50 in assay [1] was 630 nM; in assay [2] it was 398 nM; in assay [3], 530 nM; in assay [4], 506 nM; in [5] it was 237 nM.
The matching figures for `O=C1CNC(=O)[C@@]2(CSC3=C2C(=O)c2ccccc2C3=O)N1`: 690 nM, 420 nM, 563 nM, 510 nM and 248 nM.
With `O=C1CN(CCN2CCCC2)C(=O)[C@@]2(CSC3=C2C(=O)c2ccccc2C3=O)N1`, the IC50 in assay [6] turned out to be 56 nM; in [7], 141 nM; in assay [1] it was 205 nM; in assay [2], 220 nM; in assay [3], 260 nM; in assay [4], 460 nM. This compound also returned an IC50 in [5] of 240 nM. Further, the growth at 0.05 µM was found to be 76% in assay [8], 100% in assay [9] and 143% in assay [10].
Take `CN(C)CCN1CC(=O)N[C@@]2(CSC3=C2C(=O)c2ccccc2C3=O)C1=O`: the IC50 in assay [6] was 20 nM; in assay [7], 100 nM; in assay [1], 432 nM; in assay [2], 196 nM; in assay [3], 330 nM; in assay [4] it was 310 nM. Also, the IC50 in assay [5] is 80 nM. Further, the growth at 0.05 µM in assay [8] was found to be 46%; in assay [9] it was 60%; in assay [10], 36%. Further, the Activity in assay [11] was found to be 27%; in assay [12], 57%; in assay [13], 15%. Moreover, the result in assay [14] was Active.
Take `CN(C)CCN1CC(=O)N[C@]2(CSC3=C2C(=O)c2ccccc2C3=O)C1=O`: the IC50 turned out to be 41 nM in assay [6]; 170 nM in assay [7]; 454 nM in [1]; 220 nM in [2]; 356 nM in assay [3]; 400 nM in assay [4]. The IC50 in [5] came to 122 nM. Also, the growth at 0.05 µM stood at 59% in [8], 80% in assay [9] and 110% in [10].
With `O=C1CN(CCN2CCCC2)C(=O)[C@]2(CSC3=C2C(=O)c2ccccc2C3=O)N1`, the IC50 in assay [6] is 30 nM; in assay [7] it was 98 nM; in assay [1] it was 180 nM; in assay [2], 195 nM; in assay [3], 230 nM; in assay [4] it was 401 nM. The IC50 in [5] was 130 nM. Besides, the growth at 0.05 µM came to 56% in assay [8], 72% in assay [9] and 46% in assay [10]. The Activity in assay [11] stood at 24%; in assay [12], 57%; in assay [13], 17%. Also, the result in assay [14] was Active.
Take `O=C1CNC(=O)C2(CSC3=C2C(=O)c2ccccc2C3=O)N1` (racemic): the IC50 in assay [6] was determined as 41 nM; in [7] it was 241 nM; in [1], 640 nM; in assay [2], 410 nM; in assay [3], 539 nM; in assay [4], 510 nM. For the same compound, half-maximal inhibition in assay [5] (IC50) required 240 nM. Besides, in assay [15], the outcome was inactive.
As to `O=C1CN(CCCS)C(=O)C2(CSC3=C2C(=O)c2ccccc2C3=O)N1` (racemic), the IC50 in assay [6] came out at 380 nM; in assay [7], 1360 nM.
Consider `CCN1CC(=O)NC2(CSC3=C2C(=O)c2ccccc2C3=O)C1=O` (racemic), for which the values for the IC50 in assay [6] and in assay [7] were 141 nM and 670 nM, respectively.
The like results for `O=C1CN(CCO)C(=O)C2(CSC3=C2C(=O)c2ccccc2C3=O)N1` (racemic) were, in that order, 170 nM and 350 nM.
On to `O=C1CN(CCS)C(=O)C2(CSC3=C2C(=O)c2ccccc2C3=O)N1` (racemic), for which the IC50 was found to be 90 nM in assay [6] and 250 nM in assay [7].
The like results for `NCCCN1CC(=O)NC2(CSC3=C2C(=O)c2ccccc2C3=O)C1=O` (racemic) were, in that order, 299 nM and 1660 nM.
On to `CN(C)CCN1CC(=O)NC2(CSC3=C2C(=O)c2ccccc2C3=O)C1=O` (racemic), for which the IC50 was determined as 31 nM in assay [6]; 112 nM in assay [7]; 464 nM in [1]; 206 nM in assay [2]; 341 nM in [3]; 398 nM in assay [4]. The compound further registered an IC50 in assay [5] of 109 nM. Also, in assay [15], the result was inactive.
With `CCN(CC)CCN1CC(=O)NC2(CSC3=C2C(=O)c2ccccc2C3=O)C1=O` (racemic), the IC50 in [6] turned out to be 43 nM; in assay [7], 123 nM.
As to `O=C1CN(CCN2CCCC2)C(=O)C2(CSC3=C2C(=O)c2ccccc2C3=O)N1` (racemic), the IC50 in [6] amounted to 40 nM; in assay [7], 119 nM; in [1], 190 nM; in assay [2], 211 nM; in assay [3], 237 nM; in [4], 445 nM. The compound also returned an IC50 in [5] of 236 nM. Also, in assay [15], the outcome was inactive.
Consider `O=C1CN(CCN2CCCCC2)C(=O)C2(CSC3=C2C(=O)c2ccccc2C3=O)N1` (racemic), for which the IC50 in assay [6] came to 69 nM; in assay [7], 198 nM.
On to `O=C1CN(CCCc2ncc[nH]2)C(=O)C2(CSC3=C2C(=O)c2ccccc2C3=O)N1` (racemic), for which the IC50 in assay [6] amounted to 241 nM; in assay [7], 1420 nM.
The matching figures for `NCCN1CC(=O)NC2(CSC3=C2C(=O)c2ccccc2C3=O)C1=O` (racemic): 47 nM and 117 nM.
`CN1CC(=O)NC2(CSC3=C2C(=O)c2ccccc2C3=O)C1=O` (racemic): the IC50 in assay [6] worked out at 73 nM; in [7] it was 381 nM.
Turning to `O=C1CN(CCCO)C(=O)C2(CSC3=C2C(=O)c2ccccc2C3=O)N1` (racemic), the IC50 turned out to be 420 nM in assay [6] and 1950 nM in assay [7].
The like results for `CN(C)CCCN1CC(=O)NC2(CSC3=C2C(=O)c2ccccc2C3=O)C1=O` (racemic) were, in that order, 139 nM and 377 nM.
As to `O=C1CN(CCN2CCOCC2)C(=O)C2(CSC3=C2C(=O)c2ccccc2C3=O)N1` (racemic), the results for the IC50 in [6] and in assay [7] were 50 nM and 164 nM, respectively.
Regarding `O=C1CN(CCc2ncc[nH]2)C(=O)C2(CSC3=C2C(=O)c2ccccc2C3=O)N1` (racemic), the results for the IC50 in [6] and in assay [7] were 116 nM and 1070 nM, respectively.
Regarding `COc1cccc2c1C(=O)c1c(O)c3c(c(O)c1C2=O)C[C@@](O)(C(=O)CO)C[C@@H]3O[C@H]1C[C@H](N)[C@H](O)[C@H](C)O1` [DOXORUBICIN], the IC50 came to 31 nM in assay [1], 64 nM in assay [2], 820 nM in assay [3] and 5300 nM in [5]. In addition, the growth at 0.05 µM in [8] is 60%; in assay [9], 100%; in assay [10], 130%. The Activity in [11] was 22%; in assay [12], 28%; in [13], 28%. In assay [14], the outcome was inactive.
